Measurements taken from ChEMBL document CHEMBL1154107, “Inhibitors of VIM-2 by screening pharmacologically active and click-chemistry compound libraries” (Bioorg Med Chem, 2009).
≈ marks a conversion by molar mass, not a printed value. Calls of active or inactive are those of the source. No cut-off for these calls is given here.

Key:
[1] = Inhibition of VIM2 using nitrocefin as substrate after 15 mins by microtiter plate assay
[2] = Inhibition of IMP1 using nitrocefin as substrate after 15 mins by microtiter plate assay
[3] = Inhibition of VIM2 using CCF2 as substrate after 15 mins by FRET assay
[4] = Inhibition of IMP1 in Escherichia coli
[5] = test system: Escherichia coli BL21(DE3); assay: Inhibition of VIM2 in imipenem-resistant Escherichia coli BL21(DE3) assessed as potentiation of imipenem-induced bactericidal activity at 50 uM after 18 hrs by twofold serial broth dilution method
[6] = test system: Escherichia coli BL21(DE3); assay: (§1) Inhibition of VIM2 in imipenem-resistant Escherichia coli BL21(DE3) assessed as potentiation of imipenem-induced bactericidal activity at […] after 18 hrs by checkerboard microdilution method
Escherichia coli [7] = assay: Bactericidal activity against imipenem-resistant Escherichia coli BL21(DE3) expressing VIM2 gene at […] after 24 hrs by broth microdilution method; format: functional
Escherichia coli [8] = assay: Bactericidal activity against imipenem-non resistant Escherichia coli BL21(DE3) at […] after 24 hrs by broth microdilution method; format: functional
Escherichia coli [9] = assay: Bacteriostatic activity against imipenem-resistant Escherichia coli BL21(DE3) expressing VIM2 gene at […] after 24 hrs by broth microdilution method; format: functional
Escherichia coli [10] = assay: Bacteriostatic activity against imipenem-non resistant Escherichia coli BL21(DE3) at […] after 24 hrs by broth microdilution method; format: functional
[11] = test system: Escherichia coli BL21(DE3); assay: as §1; remark: listed apart in the source
[12] = test system: Escherichia coli BL21(DE3); assay: Inhibition of VIM2 in imipenem-resistant Escherichia coli BL21(DE3) assessed as potentiation of imipenem-induced bactericidal activity at 4.2 ug/mL after 18 hrs by checkerboard microdilution method
Outline: (§2)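 Checkerboard in 96-well plates, 0.2 mL. […] BL21/VIM-2 pre-grown 5 h at 37°C with kanamycin; inoculum 1 × 10^6 CFU/mL. Shaken ≥18 h at 37°C. MIC read per CLSI; synergy by ΣFIC; QC strain ATCC 35218.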

[13] = Inhibition of TEM-1 using nitrocefin as substrate after 15 mins by microtiter plate assay
[14] = Inhibition of Enterobacter cloacae AmpC using nitrocefin as substrate after 15 mins by microtiter plate assay
[15] = Inhibition of VIM2 using nitrocefin as substrate by rapid dilution method
[16] = Inhibition of VIM2 using nitrocefin as substrate at 56 uM after 15 mins by microtiter plate assay
[17] = Inhibition of VIM2 using CCF2 as substrate at 44 uM after 15 mins by FRET assay
Outline: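 VIM-2 (0.1 nM final) in 50 mM HEPES, 50 μM ZnSO4, 0.05% Brij 35, pH 7.1, preincubated 15 min at RT with compound; CCF2-FA added to 10 μM, 25 min at RT, stopped with EDTA. Ratiometric fluorescence read at excitation 409 nm, emission 460/535 nm. Triplicate ten-point 1:3 dilutions; IC50 from four-parameter fit of ratio data.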

[18] = Inhibition of IMP1 using nitrocefin as substrate at 56 uM after 15 mins by microtiter plate assay
[19] = Inhibition of TEM-1 using nitrocefin as substrate at 25 uM after 15 mins by microtiter plate assay
Enterobacter cloacae = assay: Inhibition of Enterobacter cloacae AmpC using nitrocefin as substrate at 25 uM after 15 mins by microtiter plate assay
Escherichia coli [20] = assay: Antibacterial activity against imipenem-non resistant Escherichia coli BL21(DE3) after 18 hrs by twofold serial broth dilution method; format: functional
Outline: (§3)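 Two-fold serial broth dilution MIC per CLSI, 10-point dilutions in Iso-Sensitest broth, 2 mL tubes. BL21 grown 5 h at 37°C in LB (kanamycin 30 μg/mL for pET-9a VIM-2 transformants). Inoculum 5 × 10^5 CFU/mL; shaken ≥18 h at 37°C aerobically.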

Escherichia coli [21] = assay: Antibacterial activity against imipenem-resistant Escherichia coli BL21(DE3) expressing VIM2 gene after 18 hrs by twofold serial broth dilution method; format: functional; outline: as §3
[22] = Inhibition of VIM2 using CCF2 as substrate at 36 uM after 15 mins by FRET assay
Outline: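 FRET endpoint assay in 50 mM HEPES, 50 μM ZnSO4, 0.05% Brij 35, pH 7.1. VIM-2 (0.1 nM final) preincubated 15 min at RT with compound. CCF2-FA added to 10 μM final, 25 min at RT, stopped with EDTA. Excitation 409 nm, emissions 460 and 535 nm, read as ratio. Triplicate dilution series starting at 56 μM nominal.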

[23] = Inhibition of VIM2 using nitrocefin as substrate at 15 uM after 15 mins by microtiter plate assay
[24] = Inhibition of IMP1 using nitrocefin as substrate at 140 uM after 15 mins by microtiter plate assay
Escherichia coli [25] = assay: Selectivity ratio of MIC for imipenem-resistant Escherichia coli BL21(DE3) expressing VIM2 gene to MIC for imipenem-non resistant Escherichia coli BL21(DE3); format: functional
Escherichia coli [26] = assay: Bactericidal activity against imipenem-resistant Escherichia coli BL21(DE3) expressing VIM2 gene at […] up to 6 hrs by broth microdilution method; format: functional
Escherichia coli [27] = assay: Bactericidal activity against imipenem-non resistant Escherichia coli BL21(DE3) at […] up to 6 hrs by broth microdilution method; format: functional
Escherichia coli [28] = assay: Bactericidal activity against imipenem-resistant Escherichia coli BL21(DE3) expressing VIM2 gene at […] after 6 hrs by broth microdilution method; format: functional
Escherichia coli [29] = assay: Bactericidal activity against imipenem-non resistant Escherichia coli BL21(DE3) at […] after 6 hrs by broth microdilution method; format: functional
[30] = test system: Escherichia coli BL21(DE3); assay: Inhibition of VIM2 in imipenem-resistant Escherichia coli BL21(DE3) assessed as potentiation of imipenem-induced bactericidal activity at 8.9 ug/mL after 18 hrs by checkerboard microdilution method; outline: as §2
[31] = test system: Escherichia coli BL21(DE3); assay: Inhibition of VIM2 in imipenem-resistant Escherichia coli BL21(DE3) assessed as potentiation of imipenem-induced bactericidal activity at 4.5 ug/mL after 18 hrs by checkerboard microdilution method; outline: as §2

With `O=C(O)CC(Cc1ccccc1Cl)C(=O)O` (stereo not given) the IC50 [1] was 33 µM, the IC50 [2] was 1.6 µM and the Ki [2] was 1.6 µM. The IC50 [3] was 50 µM and the Ki [4] was 3.3 µM.
With `O=C1c2c(O)ccc(O)c2C(=O)c2c(NCCNCCO)ccc(NCCNCCO)c21` the Activity [5] was “Active”, the Activity [6] was “Active” and the Activity (Escherichia coli [7]) was “inactive”. The Activity (Escherichia coli [8]) was “inactive”, the Activity (Escherichia coli [9]) was “inactive” and the Activity (Escherichia coli [10]) was “inactive”. For the same compound, the Activity [11] was “Active” and the Activity [12] was “Active”.
In the case of 4-CHLOROMERCURIBENZOIC ACID, the IC50 [13] is reported as over 25 µM and the IC50 [14] is reported as over 25 µM.
With `COCc1nn[nH]c1CNS(=O)(=O)c1ccc(I)cc1` the IC50 [1] was 7.3 µM, the IC50 [2] was over 56 µM and the IC50 [3] was 4.1 µM. The Ki [15] was 1.41 µM, the inhibition [16] was 74% and the inhibition [17] was 90%. For the same compound, the inhibition [18] was 0%, the IC50 [13] was over 25 µM and the inhibition [19] was 0%. The IC50 [14] was over 25 µM, the inhibition (Enterobacter cloacae) was 0% and the MIC (Escherichia coli [20]) was over 60 µg/mL. The MIC (Escherichia coli [21]) was over 60 µg/mL and the Activity [5] was “inactive”.
In the case of `O=S(=O)(NCc1[nH]nnc1CN1CCN(c2ccc(Cl)c(Cl)c2)CC1)c1ccc(I)cc1`, the IC50 [1] is reported as over 56 µM and the inhibition [16] is reported as 5%.
`C#CCCOCc1nn[nH]c1CNS(=O)(=O)c1ccc(I)cc1` gave an IC50 [1] of 3.3 µM, an IC50 [2] of over 56 µM and an IC50 [3] of 1.3 µM. The Ki [15] was 0.41 µM, the inhibition [16] was 79% and the inhibition [17] was 76%. The inhibition [18] was 0%, the IC50 [13] was over 25 µM and the inhibition [19] was 0%. It also gave an IC50 [14] of over 25 µM, an inhibition (Enterobacter cloacae) of 0% and an MIC (Escherichia coli [20]) of over 60 µg/mL. For the same compound, the MIC (Escherichia coli [21]) was over 60 µg/mL and the Activity [5] was “inactive”.
For 4-[sequence] ACID, the inhibition [22] was 83%, the inhibition [23] was 80% and the inhibition [24] was 0%. It also gave an inhibition [19] of 0%, an inhibition (Enterobacter cloacae) of 0% and an MIC (Escherichia coli [20]) of 17.9 µg/mL. For the same compound, the MIC (Escherichia coli [21]) was 17.9 µg/mL, the Ratio (Escherichia coli [25]) was 9 and the Activity [5] was “Active”. For the same compound, the Activity [6] was “Active”, the Activity (Escherichia coli [26]) was “Active” and the Activity (Escherichia coli [27]) was “Active”. The Activity (Escherichia coli [28]) was “inactive”, the Activity (Escherichia coli [29]) was “inactive” and the Activity (Escherichia coli [9]) was “inactive”. The Activity (Escherichia coli [10]) was “inactive”, the Activity [30] was “Active” and the Activity [31] was “Active”.
`C[C@@H](O)[C@H]1C(=O)N2C(C(=O)O)=C(SCCNC=N)C[C@H]12` [IMIPENEM ANHYDROUS] gave an MIC (Escherichia coli [20]) of 0.2 µg/mL (≈ 0.668 µM).
With `Cn1cc(Cc2nn[nH]c2CNS(=O)(=O)c2ccc(I)cc2)c2ccccc21` the IC50 [1] was over 56 µM and the inhibition [16] was 11%.
`Cc1ccc(Cl)cc1N1CCN(Cc2nn[nH]c2CNS(=O)(=O)c2ccc(I)cc2)CC1` showed an IC50 [1] of over 56 µM and an inhibition [16] of 0%.
`CC1(C)OCC(COCc2nn[nH]c2CNS(=O)(=O)c2ccc(I)cc2)O1` (stereo not given) showed an IC50 [1] of over 56 µM and an inhibition [16] of 31%.
